The results in this text go back to ChEMBL document CHEMBL3797028, “Novel S1P1 receptor agonists - Part 4: Alkylaminomethyl substituted aryl head groups” (Eur J Med Chem, 2016).

pEC50: −log10 of the molar value.

The nature of assay [1]: Selectivity ratio of EC50 for human recombinant S1PR3 expressed in CHO cell membranes to EC50 for human recombinant S1PR1 expressed in CHO cell membranes. Format: cell-based. An outline of the steps:
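Compound and membranes are pre-incubated 30 min at rt, then incubated 1 h at rt, filtered and counted. EC50 is the concentration giving 50% of S1P-defined specific binding, as the geometric mean of ≥3 independent duplicate runs. Ratio = EC50 S1PR3/EC50 S1PR1.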

Assay [2] addresses Sphingosine 1-phosphate receptor 3 (Homo sapiens, UniProt Q99500). Description: Agonist activity at human recombinant S1PR3 expressed in CHO cell membranes assessed as [35S]GTPgammaS binding preincubated for 30 mins followed by [35S]GTPgammaS addition measured after 1 hr by topcount analysis. Format: functional. An outline of the steps: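 Membranes from CHO cells expressing recombinant human S1P1 or S1P3 were used. Buffer was 20 mM Hepes pH 7.4, 100 mM NaCl, 5 mM MgCl2, 0.1% fatty-acid-free BSA, 2.5% DMSO and 50 pM 35S-GTPgammaS. GDP was […] for S1P3. Compound was preincubated 30 min at rt, then incubated 1 h at rt with 35S-GTPgammaS. Bound label was collected by filtration and counted. Specific binding was taken against 10 uM S1P. EC50 was the 50%-of-specific-binding concentration, reported as the geometric mean of at least three independent duplicate runs.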
In general terms: GTPγS resists hydrolysis and so accumulates on activated G proteins.

In assay [3] the target is Sphingosine 1-phosphate receptor 1 (Homo sapiens, UniProt P21453). The assay is described as follows: Agonist activity at human recombinant S1PR1 expressed in CHO cell membranes assessed as [35S]GTPgammaS binding preincubated for 30 mins followed by [35S]GTPgammaS addition measured after 1 hr by topcount analysis.
Sphingosine 1-phosphate receptor 1, sequence (P21453 whole entry): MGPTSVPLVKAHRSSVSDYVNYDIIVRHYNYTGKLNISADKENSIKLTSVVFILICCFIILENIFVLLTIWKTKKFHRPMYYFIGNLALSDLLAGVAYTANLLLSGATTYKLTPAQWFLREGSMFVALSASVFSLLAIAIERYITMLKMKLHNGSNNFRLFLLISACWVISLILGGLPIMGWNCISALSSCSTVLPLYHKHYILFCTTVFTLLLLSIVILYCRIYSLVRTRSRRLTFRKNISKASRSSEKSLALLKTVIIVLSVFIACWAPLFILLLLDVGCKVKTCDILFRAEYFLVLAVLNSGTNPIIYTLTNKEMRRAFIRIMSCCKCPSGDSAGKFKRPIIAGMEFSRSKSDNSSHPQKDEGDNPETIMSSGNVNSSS

Sphingosine 1-phosphate receptor 3, sequence (Q99500 whole entry): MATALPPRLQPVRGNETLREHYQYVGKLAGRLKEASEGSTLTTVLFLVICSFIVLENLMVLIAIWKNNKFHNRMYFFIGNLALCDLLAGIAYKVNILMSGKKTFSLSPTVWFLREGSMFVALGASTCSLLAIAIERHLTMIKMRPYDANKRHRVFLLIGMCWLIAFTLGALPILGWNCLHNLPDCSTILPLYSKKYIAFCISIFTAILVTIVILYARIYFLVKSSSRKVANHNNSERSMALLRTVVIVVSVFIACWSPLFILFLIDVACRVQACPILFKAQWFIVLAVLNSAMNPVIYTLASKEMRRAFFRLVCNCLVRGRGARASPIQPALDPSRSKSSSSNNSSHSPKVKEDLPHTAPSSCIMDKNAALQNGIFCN

As to `CCCCN(C)Cc1cc(-c2nc(-c3cc(C)c(OC[C@@H](O)CNC(=O)CO)c(CC)c3)no2)cc(C)n1`, in assay [1], the Ratio EC50 amounted to 349. Besides, the results for the negative logarithm of the EC50 (pEC50) in assay [2] and in assay [3] were 5.82 and 8.37, respectively.
The corresponding values for `CCc1cc(-c2noc(-c3ccc(C)c(CNCC(C)C)c3)n2)cc(C)c1OC[C@@H](O)CNC(=O)CO` are above 4, below 5.00 and 5.63.
As for `CCc1cc(-c2noc(-c3cc(C)nc(CN(CC)CC)c3)n2)cc(C)c1OC[C@@H](O)CO`, in assay [3], the pEC50 (in general, the EC50 on a negative log10 scale, so that one unit is a factor of ten) is 6.96.
With `CCc1cc(-c2nc(-c3cc(C)c(OC[C@@H](O)CNC(=O)CO)c(CC)c3)no2)ccc1CN(C)CC`, in assay [1], the Ratio EC50 stood at 100. The pEC50 in assay [2] was 7.00; in assay [3] it was 9.00.
As for `CCc1cc(-c2noc(-c3cc(C)cc(CNCC(C)C)c3)n2)cc(C)c1OC[C@@H](O)CNC(=O)CO`, in assay [1], the Ratio EC50 was 140. The negative-log EC50 (pEC50) was 5.68 in assay [2] and 7.82 in assay [3].
The corresponding values for `CCc1cc(-c2noc(-c3ccc(CN4CCCC4)c(C)c3)n2)cc(C)c1OC[C@@H](O)CNC(=O)CO` are 62, 5.51 and 7.30.
Take `CCc1cc(-c2nc(-c3cc(C)c(CCC(=O)NCCO)c(CC)c3)no2)cnc1N(C)C(C)C`: the pEC50 in assay [3] is 8.29.
`CCNCc1ccc(-c2nc(-c3cc(C)c(OC[C@@H](O)CNC(=O)CO)c(CC)c3)no2)s1`: the Ratio EC50 in assay [1] was above 34. Also, the pEC50 in assay [2] is below 5.00; in assay [3], 6.53.
Turning to `CCCN(C)Cc1sc(-c2nc(-c3cc(C)c(OC[C@@H](O)CNC(=O)CO)c(CC)c3)no2)cc1CC`, the Ratio EC50 in assay [1] amounted to 40. Further, the pEC50 in assay [2] is 7.70; in assay [3], 9.30.
The corresponding values for `CCc1cc(-c2noc(-c3cc(C)nc(CN(C)C)c3)n2)cc(C)c1OC[C@@H](O)CNC(=O)CO` are above 250, below 5.00 and 7.40.
The corresponding values for `CCc1cc(CN(C)CC(C)C)cc(-c2nc(-c3cc(C)c(OC[C@@H](O)CNC(=O)CO)c(CC)c3)no2)c1` are 7, 8.10 and 8.96.
The corresponding values for `CCc1cc(-c2noc(-c3ccc(C)c(CN(C)CC(C)C)c3)n2)cc(C)c1OC[C@@H](O)CNC(=O)CO` are 12, 5.92 and 7.01.
Take `CCc1cc(-c2nc(-c3cc(C)c(OC[C@@H](O)CNC(=O)CO)c(CC)c3)no2)ccc1CN(CC)CC`: the Ratio EC50 in assay [1] came to 210. The figures for the pEC50 in assay [2] and in assay [3] were 6.68 and 9.00, respectively.
As for `CCCN(C)Cc1sc(-c2nc(-c3cc(C)c(OC[C@@H](O)CNC(=O)CO)c(CC)c3)no2)cc1C`, the Ratio EC50 in assay [1] turned out to be 200. The negative logarithm of the EC50 (pEC50) is 6.92 in assay [2] and 9.22 in assay [3].
The corresponding values for `CCCN(C)Cc1cc(C)cc(-c2nc(-c3cc(C)c(OC[C@@H](O)CNC(=O)CO)c(CC)c3)no2)c1` are 93, 6.42 and 8.39.
Turning to `CCc1cc(-c2noc(-c3cc(C)c(CN(C)CCO)s3)n2)cc(C)c1OC[C@@H](O)CNC(=O)CO`, the Ratio EC50 in assay [1] is 607. Also, the pEC50 in assay [2] was 5.77; in assay [3], 8.55.
The corresponding values for `CCc1cc(-c2noc(-c3ccc(CN(C)C)s3)n2)cc(C)c1OC[C@@H](O)CNC(=O)CO` are above 1850, below 5.00 and 8.27.
The corresponding values for `CCCCN(C)Cc1sc(-c2nc(-c3cc(C)c(OC[C@@H](O)CNC(=O)CO)c(CC)c3)no2)cc1C` are 171, 6.92 and 9.15.
The corresponding values for `CCc1cc(-c2noc(-c3cc(C)nc(CN(CC)CC)c3)n2)cc(C)c1OC[C@@H](O)CNC(=O)CO` are 180, 5.09 and 7.35.
On to `CCCCN(C)Cc1cc(-c2nc(-c3cc(C)c(OC[C@@H](O)CNC(=O)CO)c(CC)c3)no2)ccc1C`, for which the Ratio EC50 in assay [1] amounted to 9. For the same molecule, the pEC50 was 5.54 in assay [2] and 6.51 in assay [3].
With `CCCN(C)Cc1cc(-c2nc(-c3cc(C)c(OC[C@@H](O)CNC(=O)CO)c(CC)c3)no2)ccc1C`, in assay [1], the Ratio EC50 amounted to 14. Moreover, the pEC50 is 5.37 in assay [2] and 6.52 in assay [3].
On to `CCc1cc(-c2noc(-c3ccc(CN(C)C)c(C)c3)n2)cc(C)c1OC[C@@H](O)CNC(=O)CO`, for which the negative logarithm of the EC50 (pEC50) in assay [2] is 5.49.
For `CCc1cc(-c2noc(-c3cc(C)c(CNCC(C)C)s3)n2)cc(C)c1OC[C@@H](O)CNC(=O)CO`, in assay [1], the Ratio EC50 worked out at 70. Moreover, the pEC50 in assay [2] was 5.85; in assay [3], 7.70.
The corresponding values for `CCc1cc(-c2noc(-c3ccc(CNC)s3)n2)cc(C)c1OC[C@@H](O)CNC(=O)CO` are above 53, below 5.00 and 6.72.
`CCc1cc(-c2nc(-c3cc(C)c(OC[C@@H](O)CNC(=O)CO)c(CC)c3)no2)sc1CN(C)C`: in assay [1], the Ratio EC50 was 150. Further, the pEC50 is 7.35 in assay [2] and 9.52 in assay [3].
The corresponding values for `CCc1cc(-c2noc(-c3sc(CN(C)C)c(C)c3C)n2)cc(C)c1OC[C@@H](O)CNC(=O)CO` are 687, 5.36 and 8.19.
Regarding `CCc1cc(-c2noc(-c3ccc(CNC(C)C)s3)n2)cc(C)c1OC[C@@H](O)CNC(=O)CO`, in assay [1], the Ratio EC50 was above 49. The pEC50 in assay [2] is below 5.00; in assay [3], 6.69.
`CCCc1cc(CN(C)CC(C)C)cc(-c2nc(-c3cc(C)c(OC[C@@H](O)CNC(=O)CO)c(CC)c3)no2)c1`: the Ratio EC50 in assay [1] is below 2. Besides, the negative-log EC50 (pEC50) in assay [2] is 8.46; in assay [3], 8.55.
The corresponding values for `CCCCN(C)Cc1ccc(-c2nc(-c3cc(C)c(OC[C@@H](O)CNC(=O)CO)c(CC)c3)no2)cc1C` are 66, 6.46 and 8.28.
As to `CCCNCc1cccc(-c2nc(-c3cc(C)c(OC[C@@H](O)CNC(=O)CO)c(CC)c3)no2)c1`, the Ratio EC50 in assay [1] was above 33. Besides, the figures for the pEC50 in assay [2] and in assay [3] were below 5.00 and 6.52, respectively.
Consider `CCc1cc(-c2noc(-c3ccc(CN(C)CC)c(C)c3)n2)cc(C)c1OC[C@@H](O)CNC(=O)CO`, for which the Ratio EC50 in assay [1] was determined as 65. Further, the results for the negative logarithm of the EC50 (pEC50) in assay [2] and in assay [3] were 6.04 and 7.85, respectively.
As to `CCc1cc(-c2noc(-c3sc(CN(C)CC(C)C)c(C)c3C)n2)cc(C)c1OC[C@@H](O)CNC(=O)CO`, the Ratio EC50 in assay [1] was 42. For the same molecule, the values for the negative-log EC50 (pEC50) in assay [2] and in assay [3] were 5.64 and 7.26, respectively.
On to `CCc1cc(-c2nnc(-c3cc(C)nc(N(CC)CC)c3)o2)cc(C)c1OC[C@@H](O)CNC(=O)CO`, for which the pEC50 in assay [3] is 8.10.
Regarding `CCc1cc(-c2noc(-c3cc(C)c(C=O)s3)n2)cc(C)c1OC[C@@H](O)CNC(=O)CO`, the results for the pEC50 in assay [2] and in assay [3] were below 5.00 and 7.59, respectively.
With `CCc1cc(-c2noc(-c3ccc(C)c(CN(C)CC)c3)n2)cc(C)c1OC[C@@H](O)CNC(=O)CO`, the Ratio EC50 in assay [1] was 32. Also, the pEC50 in assay [2] was 5.05; in assay [3] it was 6.55.
The corresponding values for `CCc1cc(-c2noc(-c3ccc(CN(C)CC)s3)n2)cc(C)c1OC[C@@H](O)CNC(=O)CO` are 676, 5.34 and 8.17.
As to `CCc1cc(-c2noc(-c3cccc(CNC)c3)n2)cc(C)c1OC[C@@H](O)CNC(=O)CO`, the Ratio EC50 in assay [1] was above 53. Moreover, the pEC50 in assay [2] is below 5.00; in assay [3], 6.72.
As for `CCc1cc(-c2noc(-c3cc(C)nc(CN4CCCC4)c3)n2)cc(C)c1OC[C@@H](O)CNC(=O)CO`, the Ratio EC50 in assay [1] is above 105. Besides, the pEC50 was below 5.00 in assay [2] and 7.02 in assay [3].
The corresponding values for `CCCN(C)Cc1sc(-c2nc(-c3cc(C)c(OC[C@@H](O)CNC(=O)CO)c(CC)c3)no2)c(C)c1C` are 26, 6.43 and 7.85.
For `CCc1cc(-c2noc(-c3cc(C)c(CNC)s3)n2)cc(C)c1OC[C@@H](O)CNC(=O)CO`, the Ratio EC50 in assay [1] is above 714. The pEC50 in assay [2] was below 5.00; in assay [3], 7.85.
The corresponding values for `CCc1cc(-c2noc(-c3cc(CN(C)CC(C)C)ccc3C)n2)cc(C)c1OC[C@@H](O)CNC(=O)CO` are above 20, below 5.00 and 6.31.
The corresponding values for `CCc1cc(-c2noc(-c3ccc(CN(C)C)cc3)n2)cc(C)c1OC[C@@H](O)CNC(=O)CO` are above 62, below 5.00 and 6.80.
The corresponding values for `CCCN(C)Cc1cc(-c2nc(-c3cc(C)c(OC[C@@H](O)CNC(=O)CO)c(CC)c3)no2)cc(C)n1` are 102, 6.06 and 8.07.
For the molecule `CCc1cc(-c2noc(-c3ccc(C)c(CN(C)C)c3)n2)cc(C)c1OC[C@@H](O)CNC(=O)CO`, the Ratio EC50 in assay [1] was above 26. Besides, the pEC50 was below 5.00 in assay [2] and 6.41 in assay [3].
The corresponding values for `CCc1cc(-c2noc(-c3cc(C)c(CN(C)CC)s3)n2)cc(C)c1OC[C@@H](O)CNC(=O)CO` are 115, 6.82 and 8.89.
